According to ChEMBL document CHEMBL1138040, “Activation of murine RNase L by isopolar 2'-phosphonate analogues of 2',5' oligoadenylates” (J Med Chem, 2006):
pEC50: −log10 of the molar value.

Experiments:
[1] = target: T1, 2-5A-dependent ribonuclease (Mus musculus) (UniProt Q05921); test: Displacement of pA4[32P]pCp from mouse spleen RNase L at 1 uM; type: tissue-based
T1 sequence (whole entry): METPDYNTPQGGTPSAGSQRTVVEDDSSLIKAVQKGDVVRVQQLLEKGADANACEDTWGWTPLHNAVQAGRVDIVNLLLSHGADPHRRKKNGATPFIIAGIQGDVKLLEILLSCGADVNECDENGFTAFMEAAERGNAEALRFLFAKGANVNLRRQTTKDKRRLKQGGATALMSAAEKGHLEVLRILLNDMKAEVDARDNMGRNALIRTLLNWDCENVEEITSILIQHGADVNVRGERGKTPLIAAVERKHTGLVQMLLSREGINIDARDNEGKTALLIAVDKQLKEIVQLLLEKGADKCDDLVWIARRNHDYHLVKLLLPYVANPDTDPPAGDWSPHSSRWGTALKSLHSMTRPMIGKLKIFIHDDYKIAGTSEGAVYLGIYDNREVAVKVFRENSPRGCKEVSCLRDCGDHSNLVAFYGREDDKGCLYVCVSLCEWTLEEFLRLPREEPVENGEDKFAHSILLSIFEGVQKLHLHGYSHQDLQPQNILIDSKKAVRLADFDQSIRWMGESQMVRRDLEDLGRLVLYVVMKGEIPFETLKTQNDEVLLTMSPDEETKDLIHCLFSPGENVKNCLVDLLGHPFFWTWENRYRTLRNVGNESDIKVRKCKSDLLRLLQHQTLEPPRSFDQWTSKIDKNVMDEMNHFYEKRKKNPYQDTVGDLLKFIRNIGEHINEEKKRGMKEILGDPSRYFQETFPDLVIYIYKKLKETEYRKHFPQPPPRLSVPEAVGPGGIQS
Outline: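 Competitive radiobinding using 20 µL male BALB/c mouse spleen 126 000g supernatant; oligoadenylate at 1 µM final with about 0.4 nM pA4-[32P]pCp in 25 µL. Held 60 min at 4 °C, filtered through nitrocellulose, washed with Tris pH 7.6/KCl/MgCl2/glycerol, bound radioactivity counted by scintillation. Triplicates; percent binding relative to natural pA4.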

[2] = organism: Mus musculus; test: Stability in mouse spleen assessed as ability to resist degradation by nuclease; type: ADME
Outline: (§1)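 Oligoadenylate (2.5 nmol) mixed with 9 µL soluble mouse spleen 126 000g supernatant, kept at 4 °C. Sampled periodically: diluted with aqueous 0.1% TFA, spun 14 000g 10 min, run on C18 RP-HPLC (acetonitrile gradient in 0.1% TFA, 260 nm). Intact and degradation peaks integrated to follow degradation over time.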

[3] = target: T2, 2-5A-dependent ribonuclease (Mus musculus, UniProt Q05921); test: Binding to mouse RNase L assessed as displacement of pA4-[32P]pCp
T2 sequence (Q05921 whole entry): T1 sequence (whole entry)

[4] = Half life in mouse spleen at 4 degreeC; type: ADME; outline: as §1

Row | Activity [1] [%] | SMILES | other results
1 | 49 | Nc1ncnc2c1ncn2[C@@H]1O[C@H](COP(=O)(O)O[C@@H]2[C@H](O)[C@@H](COP(=O)(O)O[C@H]3[C@H](O)[C@@H](COP(=O)(O)O)O[C@H]3n3cnc4c(N)ncnc43)O[C@H]2n2cnc3c(N)ncnc32)[C@@H](O)[C@H]1OP(=O)(O)O | 
2 | 43 | Nc1ncnc2c1ncn2[C@@H]1O[C@H](COP(=O)(O)O)[C@H](O)[C@H]1OP(=O)(O)OC[C@H]1O[C@@H](n2cnc3c(N)ncnc32)[C@H](OP(=O)(O)OC[C@H]2O[C@@H](n3cnc4c(N)ncnc43)[C@H](OP(=O)(O)OC[C@H]3O[C@@H](n4cnc5c(N)ncnc54)[C@H](OP(=O)(O)O)[C@@H]3O)[C@H]2O)[C@H]1O | 
3 | 51 | Nc1ncnc2c1ncn2[C@@H]1O[C@H](COP(=O)(O)O)[C@H](O)[C@H]1OP(=O)(O)OC[C@H]1O[C@@H](n2cnc3c(N)ncnc32)[C@H](OP(=O)(O)OC[C@H]2O[C@@H](n3cnc4c(N)ncnc43)[C@H](OP(=O)(O)OC[C@H]3O[C@@H](n4cnc5c(N)ncnc54)[C@H](OP(=O)(O)O)[C@@H]3O)[C@@H]2O)[C@H]1O | 
4 | 0 | Nc1ncnc2c1ncn2[C@@H]1O[C@H](COP(=O)(O)O[C@H]2[C@H](O)[C@@H](COP(=O)(O)O[C@H]3[C@H](O)[C@@H](COP(=O)(O)O)O[C@H]3n3cnc4c(N)ncnc43)O[C@H]2n2cnc3c(N)ncnc32)[C@@H](O)[C@H]1OP(=O)(O)O | 
5 | 33 | Nc1ncnc2c1ncn2[C@@H]1O[C@H](COP(=O)(O)O[C@H]2[C@H](O)[C@@H](COP(=O)(O)O[C@@H]3[C@H](O)[C@@H](COP(=O)(O)O)O[C@H]3n3cnc4c(N)ncnc43)O[C@H]2n2cnc3c(N)ncnc32)[C@@H](O)[C@H]1OP(=O)(O)O | 
6 | 67 | Nc1ncnc2c1ncn2[C@@H]1O[C@H](COP(=O)(O)O[C@@H]2[C@H](O)[C@@H](COP(=O)(O)O)O[C@H]2n2cnc3c(N)ncnc32)[C@H](O)[C@H]1OP(=O)(O)OC[C@H]1O[C@@H](n2cnc3c(N)ncnc32)[C@H](OP(=O)(O)OC[C@H]2O[C@@H](n3cnc4c(N)ncnc43)[C@H](OP(=O)(O)O)[C@@H]2O)[C@@H]1O | 
7 | 40 | Nc1ncnc2c1ncn2[C@@H]1O[C@H](COP(=O)(O)O[C@@H]2[C@H](O)[C@@H](COP(=O)(O)O[C@@H]3[C@H](O)[C@@H](COP(=O)(O)O[C@H]4[C@H](O)[C@@H](COP(=O)(O)O)O[C@H]4n4cnc5c(N)ncnc54)O[C@H]3n3cnc4c(N)ncnc43)O[C@H]2n2cnc3c(N)ncnc32)[C@@H](O)[C@H]1OP(=O)(O)O | 
8 | 0 | Nc1ncnc2c1ncn2[C@@H]1O[C@H](COP(=O)(O)O[C@H]2[C@H](O)[C@@H](COP(=O)(O)O[C@H]3[C@H](O)[C@@H](COP(=O)(O)O[C@H]4[C@H](O)[C@@H](COP(=O)(O)O)O[C@H]4n4cnc5c(N)ncnc54)O[C@H]3n3cnc4c(N)ncnc43)O[C@H]2n2cnc3c(N)ncnc32)[C@@H](O)[C@H]1OP(=O)(O)O | 
9 | 93 | Nc1ncnc2c1ncn2[C@@H]1O[C@H](COP(=O)(O)O)[C@H](O)[C@H]1OP(=O)(O)OC[C@H]1O[C@@H](n2cnc3c(N)ncnc32)[C@H](OP(=O)(O)OC[C@H]2O[C@@H](n3cnc4c(N)ncnc43)[C@H](OP(=O)(O)OC[C@H]3O[C@@H](n4cnc5c(N)ncnc54)[C@H](OP(=O)(O)O)[C@@H]3O)[C@H]2O)[C@@H]1O | Stability [2]: Stable; pEC50 [3]: 6.49
10 | 24 | Nc1ncnc2c1ncn2[C@@H]1O[C@H](COP(=O)(O)O[C@@H]2[C@H](O)[C@@H](COP(=O)(O)O[C@H]3[C@H](O)[C@@H](COP(=O)(O)O[C@H]4[C@H](O)[C@@H](COP(=O)(O)O)O[C@H]4n4cnc5c(N)ncnc54)O[C@H]3n3cnc4c(N)ncnc43)O[C@H]2n2cnc3c(N)ncnc32)[C@@H](O)[C@H]1OP(=O)(O)O | 
11 | 45 | Nc1ncnc2c1ncn2[C@@H]1O[C@H](COP(=O)(O)O)[C@H](O)[C@H]1OP(=O)(O)OC[C@H]1O[C@@H](n2cnc3c(N)ncnc32)[C@H](OP(=O)(O)OC[C@H]2O[C@@H](n3cnc4c(N)ncnc43)[C@H](OP(=O)(O)O)[C@@H]2O)[C@H]1O | 
12 | 100 | Nc1ncnc2c1ncn2[C@@H]1O[C@H](COP(=O)(O)O[C@@H]2[C@H](O)[C@@H](COP(=O)(O)O[C@@H]3[C@H](O)[C@@H](COP(=O)(O)O[C@@H]4[C@H](O)[C@@H](COP(=O)(O)O)O[C@H]4n4cnc5c(N)ncnc54)O[C@H]3n3cnc4c(N)ncnc43)O[C@H]2n2cnc3c(N)ncnc32)[C@@H](O)[C@H]1OP(=O)(O)O | half-life [4]: 10 h; pEC50 [3]: 9.05
13 | 41 | Nc1ncnc2c1ncn2[C@@H]1O[C@H](COP(=O)(O)O[C@@H]2[C@H](O)[C@@H](COP(=O)(O)O)O[C@H]2n2cnc3c(N)ncnc32)[C@H](O)[C@H]1OP(=O)(O)OC[C@H]1O[C@@H](n2cnc3c(N)ncnc32)[C@H](OP(=O)(O)O)[C@@H]1O | 
14 | 39 | Nc1ncnc2c1ncn2[C@@H]1O[C@H](COP(=O)(O)O[C@@H]2[C@H](O)[C@@H](COP(=O)(O)O[C@@H]3[C@H](O)[C@@H](COP(=O)(O)O)O[C@H]3n3cnc4c(N)ncnc43)O[C@H]2n2cnc3c(N)ncnc32)[C@@H](O)[C@H]1OP(=O)(O)O | 
15 | 51 | Nc1ncnc2c1ncn2[C@@H]1O[C@H](COP(=O)(O)O[C@H]2[C@H](O)[C@@H](COP(=O)(O)O[C@@H]3[C@H](O)[C@@H](COP(=O)(O)O[C@H]4[C@H](O)[C@@H](COP(=O)(O)O)O[C@H]4n4cnc5c(N)ncnc54)O[C@H]3n3cnc4c(N)ncnc43)O[C@H]2n2cnc3c(N)ncnc32)[C@@H](O)[C@H]1OP(=O)(O)O | 
16 | 86 | Nc1ncnc2c1ncn2[C@@H]1O[C@H](COP(=O)(O)O)[C@H](O)[C@H]1OP(=O)(O)OC[C@H]1O[C@@H](n2cnc3c(N)ncnc32)[C@H](OP(=O)(O)OC[C@H]2O[C@@H](n3cnc4c(N)ncnc43)[C@H](OP(=O)(O)OC[C@H]3O[C@@H](n4cnc5c(N)ncnc54)[C@H](OP(=O)(O)O)[C@@H]3O)[C@@H]2O)[C@@H]1O | 
17 | 64 | Nc1ncnc2c1ncn2[C@@H]1O[C@H](COP(=O)(O)O)[C@H](O)[C@H]1OP(=O)(O)OC[C@H]1O[C@@H](n2cnc3c(N)ncnc32)[C@H](OP(=O)(O)OC[C@H]2O[C@@H](n3cnc4c(N)ncnc43)[C@H](OP(=O)(O)O)[C@@H]2O)[C@@H]1O | 
18 | 37 | Nc1ncnc2c1ncn2[C@@H]1O[C@H](COP(=O)(O)O[C@@H]2[C@H](O)[C@@H](COP(=O)(O)O[C@H]3[C@H](O)[C@@H](COP(=O)(O)O[C@@H]4[C@H](O)[C@@H](COP(=O)(O)O)O[C@H]4n4cnc5c(N)ncnc54)O[C@H]3n3cnc4c(N)ncnc43)O[C@H]2n2cnc3c(N)ncnc32)[C@@H](O)[C@H]1OP(=O)(O)O | 
19 | 33 | Nc1ncnc2c1ncn2[C@@H]1O[C@H](COP(=O)(O)O[C@H]2[C@H](O)[C@@H](COP(=O)(O)O[C@H]3[C@H](O)[C@@H](COP(=O)(O)O[C@@H]4[C@H](O)[C@@H](COP(=O)(O)O)O[C@H]4n4cnc5c(N)ncnc54)O[C@H]3n3cnc4c(N)ncnc43)O[C@H]2n2cnc3c(N)ncnc32)[C@@H](O)[C@H]1OP(=O)(O)O | 
20 | 88 | Nc1ncnc2c1ncn2[C@@H]1O[C@H](COP(=O)(O)O[C@@H]2[C@@H](O)[C@@H](COP(=O)(O)O[C@@H]3[C@H](O)[C@@H](COP(=O)(O)O)O[C@H]3n3cnc4c(N)ncnc43)O[C@H]2n2cnc3c(N)ncnc32)[C@H](O)[C@H]1OP(=O)(O)OC[C@H]1O[C@@H](n2cnc3c(N)ncnc32)[C@H](OP(=O)(O)O)[C@@H]1O | pEC50 [3]: 6.41
